Compounds with a hit are over-represented: about 2.3% of the library has one in this group of screens.
TRPC6 inhibitor – inhibitors of mouse TRPC6 channel | B-score at 10 µM | HEK293-TRPC6, membrane potential dye, ACh-evoked depolarization; stronger effect = lower value | Q61143 | actives 1.1% (n = 310,000);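 active = B-score under library mean minus 3 SD, initial fluorescence not abnormally high, positive integrated signal ratio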;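 also: B-score derived from integrated fluorescence ratio over the kinetic read; more negative B-score means stronger inhibition of depolarization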
TRPC4 inh – blocks the mouse TRPC4 cation channel. Q9QUQ5. HEK293 TRPC4beta/mu-opioid, DAMGO-evoked Fluo4 calcium flux; stronger effect = lower value. B-score at 10 µM. actives 0.39% (n = 300,000). AID 2247;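 active = B-score over 3 SD under the library average, no early fluorescence shift, positive overall ratio signal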
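Material: HEK293 cells with stable TRPC4beta plus mu-opioid receptor expression; probe or stimulus: DAMGO in two steps, submaximal then maximal; technique: Fluo4 calcium fluorescence by kinetic imaging, 5 s 1 Hz baseline; measure: integrated fluorescence ratio relative to baseline, converted to per-well B score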
TRPC6 act – mouse TRPC6 channel activation; actives 0.13% (n = 310,000); B-score at 10 µM; Q61143; AID 2550; HEK293-TRPC6 membrane potential dye fluorescence; stronger effect = higher value;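 active = B-score of the integrated fluorescence ratio above library mean plus 3 SD, and starting fluorescence ratio within library mean plus 5 SD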;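 also: higher score means more depolarization so channel activation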
TRPC4 agonist – opens the mouse TRPC4 cation channel. AID 2237. B-score at 10 µM. actives 0.49% (n = 310,000). Q9QUQ5. HEK293 TRPC4beta/mu-opioid, Fluo4 calcium fluorescence; stronger effect = higher value;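 active = B-score above 5 SD of library B-scores, and initial fluorescence ratio not above library mean plus 5 SD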;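 also: positive B-score marks a calcium rise read as TRPC4 activation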
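Technique: kinetic Fluo4 calcium fluorescence; Test system: TRPC4beta and mu-opioid receptor HEK293 stable cells; Measure: B-scored integrated calcium fluorescence ratio; Benchmarks: low control buffer alone, high control maximal DAMGO; Schedule: 45 min room-temperature Fluo4 loading, 110 s read.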
TRPC4 PAM – allosteric potentiators of mouse TRPC4 channel | AID 2227 | Q9QUQ5 | B-score at 10 µM | HEK293 TRPC4beta/mu-opioid, DAMGO EC20, Fluo-4 Ca2+ flux; stronger effect = higher value | actives 0.42% (n = 310,000);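 active = B-score of calcium response area above 5 SD of library B-scores, with initial fluorescence ratio within 5 SD of library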;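 also: B-score of integrated fluorescence ratio over time as area under calcium response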
Starred values were filed as active, the others as inactive; i = inactive; . = not tested or not shown.

SMILES	TRPC6 inhibitor	TRPC4 inh	TRPC6 act	TRPC4 agonist	TRPC4 PAM
CN1CCN(NC(=O)Nc2cc(Cl)cc(Cl)c2)CC1	i	i	i	i	26*
CCCCCCCc1nc2sc3c(c2c(=O)n1N)CC(C)(C)OC3	i	i	i	i	i
CN1CCN(CC(=O)Nc2c(C#N)cnn2-c2ccccc2)CC1	i	i	i	59*	i
COc1ccc2cc3cc(C(=O)NCCN4CCN(Cc5ccccc5)CC4)oc3nc2c1	i	-6*	i	i	i
OCCN1CCN(C2CCC(c3ccc(F)cc3)c3ccc(F)cc32)CC1 (stereo unspecified)	i	i	i	i	13*
O=C(O)C1C2C=CC(C2)C1C(=O)NC1CCN(Cc2ccccc2)CC1 (stereo unspecified)	i	i	i	122*	i
CC1=CC(C)(C)N2C(=O)C3(SCC(=O)N3c3ccc(O)cc3)c3cc(C)cc1c32 (stereo unspecified)	i	i	i	i	10*
S=C(NCc1ccccc1)N1CCc2ccccc2C1	i	.	i	i	i
CCn1c(=O)c2cc(C(=O)N(C)c3cc(C)ccc3OC)sc2c2ccccc21	i	-6*	i	i	i
Cc1onc(-c2ccccc2)c1C(=O)NC(=S)NNC(=O)c1ccncc1	i	i	i	i	i
Cc1csc(NC(=O)c2sc3nc(-c4cccs4)ccc3c2N)n1	i	i	i	47*	10*
O=C(O)c1ccc(Cl)cc1Nc1nc2cc(Cl)ccc2o1	i	-6*	i	i	i
N=c1c(C(=O)NC2CCCC2)cc2c(=O)n3ccccc3nc2n1CC1CCCO1 (stereo unspecified)	i	i	i	i	i
Cc1ccc(C2(C)NC(=O)N(CC(=O)N(Cc3ccccc3)C(C)(C)C)C2=O)cc1 (stereo unspecified)	i	i	i	i	i
CCOc1cc(OCC)cc(C(=O)NCCCN2CCOCC2)c1	i	i	i	i	i
Cc1ccccc1CN(C)CC(=O)NC(C)CCc1ccccc1 (stereo unspecified)	i	i	i	i	i
O=C(Nc1ccccc1Oc1cccnc1)C1CCCN(C/C=C/c2ccc(F)cc2)C1 (stereo unspecified)	i	i	i	i	i
Cc1ccc(NS(=O)(=O)c2ccc(Cl)c(NC(=S)NC(=O)C3CCCCC3)c2)cc1Cl	i	i	i	i	i
CN(C)CCCN(C(=O)c1ccc(S(=O)(=O)N2CCc3ccccc3C2)cc1)c1nc2ccc(F)cc2s1	i	i	i	111*	i
CCN(CC)S(=O)(=O)c1ccc(C(=O)NCC(=O)NCCCc2ccccc2)cc1	i	i	i	i	i
Cc1ccc(NC(=O)c2cc(NC(=O)c3ccco3)ccc2N2CCOCC2)cc1	i	i	i	i	i
COc1ccc(N2CCN(C(=O)CCCn3c(=O)[nH]c4cc(Cl)ccc4c3=O)CC2)cc1	i	-6*	i	i	i
CCOCCOC(=O)COc1ccc2c(-c3ccccc3)cc(=O)oc2c1	i	i	i	i	i
CCc1cc(C(=O)N/N=C/c2ccc(OC)cc2)c2ccccc2n1	i	i	i	i	i
CC1Cc2ccccc2N1C(=O)COc1ccc2c(c1)OCO2 (stereo unspecified)	i	i	i	i	i
SMILES	TRPC6 inhibitor	TRPC4 inh	TRPC6 act	TRPC4 agonist	TRPC4 PAM
Cc1ccc2nc(-c3ccccn3)c(NC3CCCC3)n2c1	i	-6*	i	i	i
COC(=O)c1ccccc1NC(=O)c1cnn2cccnc12	i	i	i	i	54*
Cc1cccc(/C=N/NC(=O)c2cc(Br)ccc2O)n1	i	i	i	i	65*
CCCCN(CC)CCCNC(=O)Cn1nc(Cc2cccnc2)c2ccccc2c1=O	i	i	i	134*	i
O=C(NCCCNCCCNC(=O)c1ccc(/C=N/O)nc1)c1ccc(/C=N/O)nc1	i	i	i	i	i
CC1CCN(CCCCOc2ccccc2-c2ccccc2)CC1	i	i	i	i	i
CC(C)CCNC(=O)c1sc2ccc(S(=O)(=O)N3CCCCC3)cc2c1N	i	i	i	i	i
CCOP(=O)(OCC)c1nc(-c2ccc(Cl)cc2Cl)oc1N1CCCCC1	i	i	i	i	19*
c1ccc(C2=Nc3cccnc3C(c3ccccc3)=NN2)cc1	i	i	i	i	i
O=C(CCCCn1c(=O)c2ccccc2n(Cc2ccccc2F)c1=O)NC1CCN(Cc2ccccc2)CC1	i	i	i	i	12*
CCOc1ccc(NC(=O)[C@@H]2CCC(=O)N2C2OC(=O)c3ccccc32)cc1 (stereo partly specified)	i	i	i	i	i
C=C(C)C(=O)Nc1cccc(C2=NOC3(C2)C[C@H](C(N)=O)N(C(=O)/C=C/C)C3)c1 (stereo partly specified)	i	i	i	i	i
O=C1CCC(C(=O)N2CCCC(Nc3ccc(F)cc3)C2)=NN1 (stereo unspecified)	i	i	i	i	i
CCOC(=O)c1cnc2ccc(Br)cc2c1NCCO	i	i	i	i	i
O=C(Cc1nc2ccccc2[nH]1)c1ccc(Br)cc1	i	i	i	72*	i
CCC(=O)N(C)CCc1cc2c(c(OC)c1/C=N/NC(=O)c1ccc(Br)cc1)OCO2	i	-7*	i	i	i
CN(CCOc1ccc(Br)cc1)CC(O)c1ccccc1 (stereo unspecified)	i	i	i	149*	i

Assay outcomes (PubChem BioAssay)
